Calls of active or inactive are those of the source. No cut-off for these calls is given here.
Assays:
SF-539 [1] = test: Cytotoxicity against human SF539 cells assessed as cell growth at 8 uM by sulforhodamine B assay relative to control; assay type: functional; settings: read-out: Activity
SW-620 [2] = test: Cytotoxicity against human SW620 cells assessed as cell growth at 80 nM by sulforhodamine B assay relative to control; assay type: functional; settings: read-out: Activity
RPMI-8226 = test: Cytotoxicity against human RPMI8226 cells assessed as cell growth at 8 uM by sulforhodamine B assay relative to control; assay type: functional; settings: read-out: Activity
UO-31 = test: Cytotoxicity against human UO31 cells assessed as cell growth at 80 uM by sulforhodamine B assay relative to control; assay type: functional; settings: read-out: Activity
MCF7 [3] = test: Cytotoxicity against human MCF7 cells assessed as cell growth at 80 nM by sulforhodamine B assay relative to control; assay type: functional; settings: read-out: Activity
EKVX [4] = test: Cytotoxicity against human EKVX cells assessed as cell growth at 8 uM by sulforhodamine B assay relative to control; assay type: functional; settings: read-out: Activity
A549 = test: Cytotoxicity against human A549 cells by sulforhodamine B assay; assay type: functional
How it was run: (§1)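 Run at NCI in the DTP 60-cell-line human tumor panel by standard procedure. Compounds were first screened at a single concentration, then tested at five tenfold-spaced concentrations. GI50 is the concentration reducing treated-cell growth to half that of untreated controls; TGI is the concentration completely halting growth.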

TK-10 [5] = test: Cytotoxicity against human TK10 cells assessed as cell growth at 8 nM by sulforhodamine B assay relative to control; assay type: functional; settings: read-out: Activity
Malme-3M = test: Cytotoxicity against human MALME-3M cells assessed as cell growth at 8 nM by sulforhodamine B assay relative to control; assay type: functional; settings: read-out: Activity
NCI-H322M [6] = test: Cytotoxicity against human NCI-H322M cells assessed as cell growth at 80 nM by sulforhodamine B assay relative to control; assay type: functional; settings: read-out: Activity
HCT-116 = test: Cytotoxicity against human HCT116 cells assessed as cell growth at 8 nM by sulforhodamine B assay relative to control; assay type: functional; settings: read-out: Activity
OVCAR-8 = test: Cytotoxicity against human OVCAR8 cells assessed as cell growth at 800 nM by sulforhodamine B assay relative to control; assay type: functional; settings: read-out: Activity
NCI-H226 = test: Cytotoxicity against human NCI-H226 cells assessed as cell growth at 80 nM by sulforhodamine B assay relative to control; assay type: functional; settings: read-out: Activity
MOLT-4 = test: Cytotoxicity against human MOLT4 cells by sulforhodamine B assay; assay type: functional
How it was run: (§2)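 NCI Developmental Therapeutics Program 60-cell-line human tumor panel screen, run at NCI. A single-concentration pre-screen was followed by a five-concentration dose-response in 10-fold steps. GI50 is the concentration that reduces growth of treated cells to half that of untreated control cells. TGI is the concentration that completely halts growth.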

SNB-75 = test: Cytotoxicity against human SNB75 cells assessed as cell growth at 8 nM by sulforhodamine B assay relative to control; assay type: functional; settings: read-out: Activity
SF-268 = test: Cytotoxicity against human SF268 cells by sulforhodamine B assay; assay type: functional
IGROV-1 [7] = test: Cytotoxicity against human IGROV1 cells assessed as cell growth at 8 uM by sulforhodamine B assay relative to control; assay type: functional; settings: read-out: Activity
HL-60(TB) = test: Cytotoxicity against human HL-60(TB) cells assessed as cell growth at 800 nM by sulforhodamine B assay relative to control; assay type: functional; settings: read-out: Activity
A498 = test: Cytotoxicity against human A498 cells assessed as cell growth at 80 uM by sulforhodamine B assay relative to control; assay type: functional; settings: read-out: Activity; how it was run: as §1
Mus musculus = test: Acute toxicity in athymic nude mouse assessed as mortality at 25 mg/kg, […]; assay type: organism-based; set-up: dose 25 mg/kg, route intraperitoneal; settings: in vivo, ip, 576 h
EKVX [8] = test: Cytotoxicity against human EKVX cells assessed as cell growth at 80 nM by sulforhodamine B assay relative to control; assay type: functional; settings: read-out: Activity
MDA-MB-435 [9] = test: Cytotoxicity against human MDA-MB-435 cells assessed as cell growth at 8 nM by sulforhodamine B assay relative to control; assay type: functional; settings: read-out: Activity
NCI/ADR-RES = test: Cytotoxicity against human NCI/ADR-RES cells assessed as cell growth at 8 nM by sulforhodamine B assay relative to control; assay type: functional; settings: read-out: Activity
786-0 [10] = test: Cytotoxicity against human 786-0 cells assessed as cell growth at 80 nM by sulforhodamine B assay relative to control; assay type: functional; settings: read-out: Activity; how it was run: as §1
IGROV-1 [11] = test: Cytotoxicity against human IGROV1 cells assessed as cell growth at 800 nM by sulforhodamine B assay relative to control; assay type: functional; settings: read-out: Activity
NCI-H522 = test: Cytotoxicity against human NCI-H522 cells assessed as cell growth at 8 uM by sulforhodamine B assay relative to control; assay type: functional; settings: read-out: Activity
HCC 2998 = test: Cytotoxicity against human HCC2998 cells assessed as cell growth at 80 uM by sulforhodamine B assay relative to control; assay type: functional; settings: read-out: Activity
MCF7 [12] = test: Cytotoxicity against human MCF7 cells assessed as cell growth at 800 nM by sulforhodamine B assay relative to control; assay type: functional; settings: read-out: Activity
OVCAR-4 = test: Cytotoxicity against human OVCAR4 cells assessed as cell growth at 80 uM by sulforhodamine B assay relative to control; assay type: functional; settings: read-out: Activity
ACHN = test: Cytotoxicity against human ACHN cells assessed as cell growth at 8 nM by sulforhodamine B assay relative to control; assay type: functional; settings: read-out: Activity; how it was run: as §1
Pseudomonas aeruginosa = test: Antimicrobial activity against Pseudomonas aeruginosa ATCC 27853 by CLSI method; assay type: functional, organism-based
SNB-19 = test: Cytotoxicity against human SNB19 cells assessed as cell growth at 80 nM by sulforhodamine B assay relative to control; assay type: functional; settings: read-out: Activity
SW-620 [13] = test: Cytotoxicity against human SW620 cells assessed as cell growth at 8 uM by sulforhodamine B assay relative to control; assay type: functional; settings: read-out: Activity
Hs-578T = test: Cytotoxicity against human Hs578T cells assessed as cell growth at 80 uM by sulforhodamine B assay relative to control; assay type: functional; settings: read-out: Activity
NCI-H322M [14] = test: Cytotoxicity against human NCI-H322M cells assessed as cell growth at 8 nM by sulforhodamine B assay relative to control; assay type: functional; settings: read-out: Activity
SF-539 [15] = test: Cytotoxicity against human SF539 cells assessed as cell growth at 800 nM by sulforhodamine B assay relative to control; assay type: functional; settings: read-out: Activity
MDA-MB-435 [16] = test: Cytotoxicity against human MDA-MB-435 cells assessed as cell growth at 80 nM by sulforhodamine B assay relative to control; assay type: functional; settings: read-out: Activity
TK-10 [17] = test: Cytotoxicity against human TK10 cells assessed as cell growth at 800 nM by sulforhodamine B assay relative to control; assay type: functional; settings: read-out: Activity
UACC-257 = test: Cytotoxicity against human UACC257 cells by sulforhodamine B assay; assay type: functional; how it was run: as §2
EKVX [18] = test: Cytotoxicity against human EKVX cells assessed as cell growth at 8 nM by sulforhodamine B assay relative to control; assay type: functional; settings: read-out: Activity
786-0 [19] = test: Cytotoxicity against human 786-0 cells assessed as cell growth at 80 uM by sulforhodamine B assay relative to control; assay type: functional; settings: read-out: Activity; how it was run: as §1

Structure (SMILES): C/C=C1\NC(=O)[C@H](Cc2ccccc2)NC(=O)[C@@H](C(C)C)NC(=O)[C@@H]([C@@H](C)CC)NC(=O)[C@H](NC(=O)[C@H](NC(=O)[C@H](CCCNCc2ccc(F)c(C)c2)NC(=O)[C@H]2CCCN2C(=O)[C@H](NC(=O)[C@@H](NC(=O)[C@@H](NC(=O)[C@H](NC(=O)CCCC(C)C)C(C)C)[C@@H](C)O)C(C)C)C(C)C)[C@@H](C)CC)[C@@H](C)OC(=O)[C@H](C(C)C)NC1=O
- growth at 8 µM (SF-539 [1]): -93%
- growth at 0.08 µM (SW-620 [2]): 97%
- growth at 8 µM (RPMI-8226): -64%
- growth at 80 µM (UO-31): -11%
- growth at 0.08 µM (MCF7 [3]): 101%
- growth at 8 µM (EKVX [4]): -82%
- GI50 (A549; read-out: GI50): 167 nM
- GI50 (A549; read-out: pGI50 (converted)): 166 nM
- growth at 0.008 µM (TK-10 [5]): 112%
- growth at 0.008 µM (Malme-3M): 108%
- growth at 0.08 µM (NCI-H322M [6]): 95%
- growth at 0.008 µM (HCT-116): 98%
- growth at 0.8 µM (OVCAR-8): 92%
- growth at 0.08 µM (NCI-H226): 109%
- GI50 (MOLT-4): 2140 nM
- LC50 (MOLT-4): > 75900 nM
- growth at 0.008 µM (SNB-75): 112%
- GI50 (SF-268): 955 nM
- growth at 8 µM (IGROV-1 [7]): -75%
- growth at 0.8 µM (HL-60(TB)): 106%
- growth at 80 µM (A498): -100%
- Activity (Mus musculus): Toxic
- growth at 0.08 µM (EKVX [8]): 97%
- growth at 0.008 µM (MDA-MB-435 [9]): 109%
- growth at 0.008 µM (NCI/ADR-RES): 105%
- growth at 0.08 µM (786-0 [10]): 97%
- growth at 0.8 µM (IGROV-1 [11]): 48%
- growth at 8 µM (NCI-H522): 3%
- growth at 80 µM (HCC 2998): -88%
- growth at 0.8 µM (MCF7 [12]): 80%
- growth at 80 µM (OVCAR-4): -20%
- growth at 0.008 µM (ACHN): 100%
- Activity (Pseudomonas aeruginosa): inactive
- growth at 0.08 µM (SNB-19): 96%
- growth at 8 µM (SW-620 [13]): -100%
- growth at 80 µM (Hs-578T): -30%
- growth at 0.008 µM (NCI-H322M [14]): 105%
- growth at 0.8 µM (SF-539 [15]): 93%
- growth at 0.08 µM (MDA-MB-435 [16]): 103%
- growth at 0.8 µM (TK-10 [17]): 101%
- LC50 (UACC-257): 5130 nM
- GI50 (UACC-257; read-out: GI50): 1280 nM
- TGI (UACC-257; read-out: TGI): 2550 nM
- GI50 (UACC-257; read-out: pGI50 (converted)): 1290 nM
- TGI (UACC-257; read-out: pTGI (converted)): 2570 nM
- growth at 0.008 µM (EKVX [18]): 101%
- growth at 80 µM (786-0 [19]): -98%

Reference: ChEMBL document CHEMBL1921722, “In vitro and in vivo evaluation of select kahalalide F analogs with antitumor and antifungal activities” (Bioorg Med Chem, 2011)
